The test system of assay [1] is dengue virus type 2. The experiment in a line: Inhibition of Dengue virus 2 NS2B-NS3 protease expressed in Escherichia coli Top10F' at 10 uM pre-incubated for 15 mins before addition of Bz-NIe-Lys-Arg-Arg-AMC substrate by spectrofluorometry. The procedure, abridged: (§1)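 Enzyme (DENV2 protease 25 nM; WNV protease 28 nM) pre-incubated with compound for 15 min at room temperature in 200 mM Tris·HCl pH 9.5, 30% glycerol, with 1% v/v DMSO final. Reaction started with 5 μM substrate. Fluorescence (ex 380/em 460 nm) followed every 90 s for up to 30 min at 37 °C. Percent inhibition calculated against no-compound fluorescence. Aprotinin and DMSO served as controls. Triplicates, averaged.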

Assay [2] deals with West Nile virus. The experiment in a line: Inhibition of West Nile virus NS2B-NS3 protease expressed in Escherichia coli Top10F' at 10 uM pre-incubated for 15 mins before addition of Bz-NIe-Lys-Arg-Arg-AMC substrate by spectrofluorometry. The procedure, abridged:
as §1

Assay [3] deals with dengue virus type 2. In words: Inhibition of Dengue virus 2 NS2B-NS3 protease expressed in Escherichia coli Top10F' at 25 uM pre-incubated for 15 mins before addition of Bz-NIe-Lys-Arg-Arg-AMC substrate by spectrofluorometry. The procedure, abridged:
as §1

The subject of assay [4] is West Nile virus. The experiment in a line: Inhibition of West Nile virus NS2B-NS3 protease expressed in Escherichia coli Top10F' at 25 uM pre-incubated for 15 mins before addition of Bz-NIe-Lys-Arg-Arg-AMC substrate by spectrofluorometry. In outline:
as §1

A short description of assay [5]: Inhibition of West Nile virus NS2B-NS3 protease expressed in Escherichia coli Top10F' pre-incubated for 15 mins before addition of Bz-NIe-Lys-Arg-Arg-AMC substrate by spectrofluorometry. The procedure, abridged:
(§2)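 Protease (DENV2 25 nM; WNV 28 nM) pre-incubated with compound for 15 min at room temperature in 200 mM Tris·HCl pH 9.5 with 30% glycerol. Then 5 μM substrate added, and fluorescence (ex 380/em 460 nm) read at 37 °C for up to 30 min.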

The test system of assay [6] is West Nile virus. In words: Competitive inhibition of West Nile virus NS2B-NS3 protease expressed in Escherichia coli Top10F' at 1 to 5 uM uM assessed as reduction in kcat/Km of substrate pre-incubated for 15 mins before addition of Bz-NIe-Lys-Arg-Arg-AMC substrate by spectrofluorometry. In outline: (§3)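 Inhibitor fixed at 0, 1.0, 3.0 or 5.0 μM; substrate varied 0–50 μM. Initial cleavage rates used to derive apparent Km and kcat. Ki taken from secondary plot of Km,app against inhibitor concentration. Duplicates, repeated three times.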

Assay [7] relates to West Nile virus. In words: Competitive inhibition of West Nile virus NS2B-NS3 protease expressed in Escherichia coli Top10F' at 1 to 5 uM uM assessed as increase in Km of substrate pre-incubated for 15 mins before addition of Bz-NIe-Lys-Arg-Arg-AMC substrate by spectrofluorometry. In outline:
as §3

A short description of assay [8]: Inhibition of Dengue virus 2 NS2B-NS3 protease expressed in Escherichia coli Top10F' pre-incubated for 15 mins before addition of Bz-NIe-Lys-Arg-Arg-AMC substrate by spectrofluorometry. Details: species or system dengue virus type 2. The procedure, abridged: as §2
Where [9] appears, read: 25 uM, in the assay text read “at 25 uM” for “at 10 uM”.

Each structure is given as a SMILES string. Active and inactive are the calls of the source. No cut-off for these calls is given here.

Broadly, the inhibition is the relative decrease from the control value, in per cent. What is called IC50 is the concentration that gives 50% inhibition. A lower IC50 goes with greater potency in that assay.

On to `O=C(NCc1cn(CSc2ccccc2)nn1)Nc1ccc(C(=O)NCc2ccco2)cc1`, for which the inhibition result with dengue virus type 2 [1], with West Nile virus [2] (setting [9]), with dengue virus type 2 [3] and in the assay with West Nile virus [4] was “inactive” in each case.
Regarding `O=C(NCc1cn(Cc2ccc(F)cc2)nn1)Nc1ccc(C(=O)NCCc2ccccc2)cc1`, the inhibition result in the assay on dengue virus type 2 [1], in the assay with West Nile virus [2] (setting [9]), in the assay with dengue virus type 2 [3] and in the assay on West Nile virus [4] was “inactive” in each case.
As for `O=C(NCc1cn(Cc2ccccc2)nn1)Nc1ccc(C(=O)NCCc2ccccc2)cc1`, the inhibition entry in the assay on dengue virus type 2 [1], in the assay on West Nile virus [2] (setting [9]), in the assay on dengue virus type 2 [3] and with West Nile virus [4] was “inactive” in each case.
With `O=C(NCc1cn(Cc2ccc(F)cc2)nn1)Nc1ccc(C(=O)NCCN2CCOCC2)cc1`, the inhibition entry in the assay with dengue virus type 2 [1], with West Nile virus [2] (setting [9]), with dengue virus type 2 [3] and in the assay on West Nile virus [4] was “inactive” in each case.
`O=C(NCc1cn(CSc2ccccc2)nn1)Nc1cccc(C(=O)NCCc2ccccc2)c1`: the inhibition result with dengue virus type 2 [1], with West Nile virus [2] (setting [9]), in the assay with dengue virus type 2 [3] and in the assay on West Nile virus [4] was “inactive” in each case.
As for `O=C(NCc1cn(CSc2ccccc2)nn1)Nc1ccc(C(=O)Nc2ccc(Oc3ccccc3)cc2)cc1`, the inhibition result in the assay on dengue virus type 2 [1], with West Nile virus [2] (setting [9]), with dengue virus type 2 [3] and in the assay on West Nile virus [4] was “inactive” in each case.
For the molecule `O=C(NCc1cn(Cc2ccccc2)nn1)Nc1cccc(C(=O)NCc2ccccc2)c1`, the inhibition entry in the assay on dengue virus type 2 [1], in the assay on West Nile virus [2] (setting [9]), in the assay on dengue virus type 2 [3] and with West Nile virus [4] was “inactive” each time.
On to `O=C(NCc1cn(Cc2ccccc2)nn1)Nc1ccc(C(=O)Nc2cccc(Oc3ccccc3)c2)cc1`, for which the inhibition result in the assay with dengue virus type 2 [1], with West Nile virus [2] (setting [9]), in the assay on dengue virus type 2 [3] and with West Nile virus [4] was “inactive” throughout.
As to `O=C(NCc1cn(CSc2ccccc2)nn1)Nc1ccc(C(=O)NCCN2CCOCC2)cc1`, the inhibition result in the assay with dengue virus type 2 [1], in the assay with West Nile virus [2] (setting [9]), in the assay with dengue virus type 2 [3] and in the assay on West Nile virus [4] was “inactive” in each case.
For `O=C(NCc1cn(Cc2ccccc2)nn1)Nc1ccc(C(=O)Nc2ccc(Oc3ccccc3)cc2)cc1`, the inhibition with dengue virus type 2 [1] came out at 39.4%; with West Nile virus [2] (10 uM), 46.5%; in the assay with dengue virus type 2 [3] it was 52.5%; in the assay on West Nile virus [4], 58%.
For `O=C(NCc1cn(Cc2ccc(F)cc2)nn1)Nc1ccc(C(=O)Nc2ccccc2)cc1`, the inhibition result with dengue virus type 2 [1], in the assay with West Nile virus [2] (setting [9]), with dengue virus type 2 [3] and in the assay with West Nile virus [4] was “inactive” throughout.
`O=C(NCc1cn(Cc2ccccc2)nn1)Nc1ccc(C(=O)Nc2ccccc2)cc1`: the inhibition result with dengue virus type 2 [1], in the assay with West Nile virus [2] (setting [9]), in the assay with dengue virus type 2 [3] and with West Nile virus [4] was “inactive” each time.
For `O=C(NCc1cn(Cc2ccc(F)cc2)nn1)Nc1ccc(C(=O)NCc2ccco2)cc1`, the inhibition result in the assay on dengue virus type 2 [1], in the assay on West Nile virus [2] (setting [9]), in the assay on dengue virus type 2 [3] and in the assay on West Nile virus [4] was “inactive” in each case.
As to `O=C(NCc1cn(CSc2ccccc2)nn1)Nc1cccc(C(=O)Nc2cccc(Oc3ccccc3)c2)c1`, the inhibition with dengue virus type 2 [1] was found to be 40.3%; in the assay with West Nile virus [2] (10 uM) it was 49.3%; with dengue virus type 2 [3] it was 58.2%; in the assay with West Nile virus [4] it was 60.3%.
Consider `O=C(NCc1cn(Cc2ccccc2)nn1)Nc1cccc(C(=O)NCCc2ccccc2)c1`, for which the inhibition result with dengue virus type 2 [1], in the assay with West Nile virus [2] (setting [9]), in the assay with dengue virus type 2 [3] and in the assay on West Nile virus [4] was “inactive” each time.
As for `O=C(NCc1cn(CSc2ccccc2)nn1)Nc1ccc(C(=O)NCc2ccccc2)cc1`, the inhibition entry in the assay on dengue virus type 2 [1], in the assay with West Nile virus [2] (setting [9]), in the assay with dengue virus type 2 [3] and in the assay with West Nile virus [4] was “inactive” each time.
As for `O=C(NCc1cn(CSc2ccccc2)nn1)Nc1ccc(C(=O)NCCc2ccccc2)cc1`, the inhibition entry in the assay on dengue virus type 2 [1], with West Nile virus [2] (setting [9]), in the assay with dengue virus type 2 [3] and in the assay on West Nile virus [4] was “inactive” throughout.
Turning to `O=C(NCc1cn(Cc2ccccc2)nn1)Nc1ccc(C(=O)NCc2ccco2)cc1`, the inhibition entry in the assay with dengue virus type 2 [1], in the assay on West Nile virus [2] (setting [9]), in the assay with dengue virus type 2 [3] and in the assay on West Nile virus [4] was “inactive” in each case.
Regarding `O=C(NCc1cn(CSc2ccccc2)nn1)Nc1ccc(C(=O)Nc2ccccc2)cc1`, the inhibition result in the assay with dengue virus type 2 [1], in the assay with West Nile virus [2] (setting [9]), in the assay with dengue virus type 2 [3] and with West Nile virus [4] was “inactive” in each case.
For `O=C(NCc1cn(Cc2ccc(F)cc2)nn1)Nc1ccc(C(=O)NCc2ccccc2)cc1`, the inhibition result in the assay with dengue virus type 2 [1], in the assay with West Nile virus [2] (setting [9]), in the assay with dengue virus type 2 [3] and in the assay on West Nile virus [4] was “inactive” in each case.
Take `O=C(NCc1cn(Cc2ccccc2)nn1)Nc1cccc(C(=O)Nc2cccc(Oc3ccccc3)c2)c1`: the inhibition entry in the assay with dengue virus type 2 [1], in the assay on West Nile virus [2] (setting [9]), with dengue virus type 2 [3] and in the assay with West Nile virus [4] was “inactive” each time.
With `O=C(NCc1cn(Cc2ccc(F)cc2)nn1)Nc1ccc(C(=O)Nc2cccc(Oc3ccccc3)c2)cc1`, the inhibition with dengue virus type 2 [1] came to 41.1%; in the assay on West Nile virus [2] (10 uM) it was 44.5%; with dengue virus type 2 [3], 57%; in the assay with West Nile virus [4], 60.9%.
Turning to `O=C(NCc1cn(CSc2ccccc2)nn1)Nc1cccc(C(=O)NCc2ccccc2)c1`, the inhibition result in the assay on dengue virus type 2 [1], in the assay with West Nile virus [2] (setting [9]), in the assay with dengue virus type 2 [3] and with West Nile virus [4] was “inactive” each time.
Take `O=C(NCc1cn(Cc2ccc(F)cc2)nn1)Nc1ccc(C(=O)Nc2ccc(Oc3ccccc3)cc2)cc1`: the IC50 in assay [5] was 5.51 µM; in assay [8], 6.82 µM. In addition, the inhibition entry with West Nile virus [6] and in the assay with West Nile virus [7] was “Active” throughout. For the same molecule, the inhibition was found to be 55.3% in the assay with dengue virus type 2 [1], 58.8% in the assay with West Nile virus [2] (10 uM), 76% in the assay with dengue virus type 2 [3] and 82.3% in the assay on West Nile virus [4].
For `O=C(NCc1cn(Cc2ccccc2)nn1)Nc1ccc(C(=O)NCc2ccccc2)cc1`, the inhibition result with dengue virus type 2 [1], in the assay on West Nile virus [2] (setting [9]), in the assay on dengue virus type 2 [3] and in the assay on West Nile virus [4] was “inactive” throughout.
As to `O=C(NCc1cn(Cc2ccccc2)nn1)Nc1ccc(C(=O)NCCN2CCOCC2)cc1`, the inhibition result with dengue virus type 2 [1], in the assay on West Nile virus [2] (setting [9]), in the assay on dengue virus type 2 [3] and in the assay with West Nile virus [4] was “inactive” throughout.

The record behind these values is ChEMBL document CHEMBL2046357, “Inhibitors of Dengue virus and West Nile virus proteases based on the aminobenzamide scaffold” (Bioorg Med Chem, 2012).
